From PubChem
An excerpt weighted towards active compounds, which were near 2.7% of everything screened.
CaV13 FRET inh – Disruptors of the CACNA1D IQ motif to Ca2+-dependent inactivation inhibitor domain association, primary screening, Förster resonance energy transfer in intact living …. HEK cells, CFP/YFP FRET ICDI-IQ, plate reader, 10 min; percent FRET-ratio fall versus neutral wells. inhibition, % at 12.3 µM. actives 0.098% (n = 340,000);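 active means mean replicate inhibition of at least 30% and at least 1% of replicates passing that level; inconclusive means only one of the two criteria is met; inactive means neither criterion is met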;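 further: 0% = median of the neutral control wells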
MLL AF4-AF9 inh – blocks AF4 peptide binding to human AF9. P42568. inhibition, % at 10 µM. AlphaScreen, biotin-AF4 peptide binding to FLAG-AF9. AID 651704. actives 0.47% (n = 350,000);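 active means every replicate reaching a set inhibition limit, whatever the replicate mean, cut at about 25% in these data; inconclusive means mean inhibition reaches that limit but some replicates miss it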;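 further: 0% = plate neutral control median and 100% = total signal loss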
Target sequence (P42568 whole entry, looked up): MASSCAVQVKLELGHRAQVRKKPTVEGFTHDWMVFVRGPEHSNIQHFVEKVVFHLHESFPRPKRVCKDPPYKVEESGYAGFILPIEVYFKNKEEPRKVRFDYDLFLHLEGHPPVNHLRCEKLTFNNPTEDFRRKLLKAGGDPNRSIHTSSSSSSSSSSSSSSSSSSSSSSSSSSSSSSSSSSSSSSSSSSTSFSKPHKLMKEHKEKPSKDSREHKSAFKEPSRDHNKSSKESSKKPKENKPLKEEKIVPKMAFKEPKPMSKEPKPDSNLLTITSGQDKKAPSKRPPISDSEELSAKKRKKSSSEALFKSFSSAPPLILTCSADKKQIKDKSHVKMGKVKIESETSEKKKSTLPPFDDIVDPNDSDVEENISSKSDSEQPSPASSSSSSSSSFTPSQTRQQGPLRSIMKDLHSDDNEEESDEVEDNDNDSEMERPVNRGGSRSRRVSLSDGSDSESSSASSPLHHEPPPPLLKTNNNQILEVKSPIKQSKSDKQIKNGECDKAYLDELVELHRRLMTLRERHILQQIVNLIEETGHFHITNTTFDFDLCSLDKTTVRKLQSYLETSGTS
SIRT5 block – inhibitors of human sirtuin-5 desuccinylase. Q9NXA8. Purified SirT5, succinyl-peptide AMC, trypsin-coupled fluorescence. actives 1.1% (n = 330,000). inhibition, % at 15 µM; in the data active means inhibition above about 15%; inconclusive means no clear call, values can overlap the other calls
S100A4 inh HTS – S100A4-myosin IIA interaction inhibition; P26447; S100A4/TAMRA-MyoIIA peptide fluorescence polarization; inhibition, % at 10.7 µM; actives 0.14% (n = 360,000); AID 652163;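 active means mean inhibition of at least 70% across replicates, with every replicate also reaching that level; inconclusive means mean inhibition reaches 70% but some replicates fall short; inactive means mean inhibition below 70%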
Target sequence (P26447 whole entry, looked up): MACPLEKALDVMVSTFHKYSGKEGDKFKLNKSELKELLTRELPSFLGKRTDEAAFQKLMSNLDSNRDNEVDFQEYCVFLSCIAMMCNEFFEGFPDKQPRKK
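Material: S100A4 monomer protein / Buffer or medium: 50 mM HEPES pH 7.2, 10 mM CaCl2, 100 mM KCl / Times: 5 min incubation before reading / Benchmarks: neutral control DMSO, positive control TFP / Reagent: labelled myosin peptide probe, 5 nM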
DENV2 CPE rescue – DENV2-induced cell death inhibition; DENV2-infected cells, cytopathic effect rescue, plate reader; CPE inhibition, % at 9.99 µM; actives 1.7% (n = 350,000); in the data active means CPE inhibition above about 20%, passing the limit was not always enough; inconclusive means no clear call, values can overlap the other calls; tested in BHK-21 cells;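 further: 0% = median of neutral control wells and 100% = median of positive control wells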
* marks the source's active call; other numbers are inactive results; ? = inconclusive; · = no result shown; + = active, no number; ! = not confirmed by another sample.

SMILES | CaV13 FRET inh | MLL AF4-AF9 inh | SIRT5 block | S100A4 inh HTS | DENV2 CPE rescue
COc1cccc(C(=O)Nc2ccc3c(c2)C(=O)N(C)[C@@H]2CC[C@H](CC(=O)NCc4ccc(F)cc4)O[C@@H]2CO3)c1 | · | · | · | · | -0.3
C[C@H]1CN([C@@H](C)CO)C(=O)c2cc(NC(=O)NC3CCCCC3)ccc2O[C@@H]1CN(C)C(=O)Nc1ccccc1 | · | -5.7 | 5.3 | 157.1* | -0.5
CN(C)C(=O)C[C@@H]1CC[C@H]2[C@@H](COC[C@H](O)CN2CC2CCOCC2)O1 | · | -6.1 | 0.5 | -39.2 | -7.6
COc1cccc(C(=O)Nc2ccc(C(F)(F)F)n(C)c2=O)c1 | -6.4 | 0.6 | 20.3* | 13.0 | -5.1
CC(C)(C)S(=O)N1Cc2cc(=O)n(Cc3ccccc3)c(CCO)c2[C@H]1CCO (some centres not stated) | -6.5 | 0.0 | 26.0* | -12.0 | 3.4
C[C@H]1CN([C@@H](C)CO)C(=O)c2cccc(NS(=O)(=O)c3ccc(F)cc3)c2O[C@H]1CN(C)C(=O)Nc1ccc(C(F)(F)F)cc1 | · | -1.8 | -3.5 | 1.4 | -11.8
CCCNC(=O)N1CCC2(CC1)CN(C(=O)CC1CC1)[C@@H](CO)c1[nH]c3cc(OC)ccc3c12 | · | -12.5 | -4.4 | 0.5 | 6.5
Cc1cccn2c(=O)c3cc(C(=O)NCCc4ccccc4)c(=N)n(CCCn4ccnc4)c3nc12 | 33.0* | · | · | · | ·
COc1ccccc1S(=O)(=O)N(C)C[C@@H]1Oc2cc(C#CCC(C)C)ccc2S(=O)(=O)N([C@H](C)CO)C[C@@H]1C | -7.1 | 1.8 | 22.9*! | 22.7 | ?
CCN(CC)CCN1C2=C(C(=O)CC(C)(C)C2)C(c2cccc(F)c2)C2=C1CC(C)(C)CC2=O | 123.1* | -1.9 | -4.8 | -27.7 | ·
C[C@@H]1CCCCO[C@H](CN(C)Cc2ccc(C(F)(F)F)cc2)[C@@H](C)CN([C@H](C)CO)C(=O)c2cc(NS(=O)(=O)c3ccccc3)ccc2O1 | · | 0.1 | 2.3 | -5.2 | 2.5
Cc1ccccc1C(=O)NCC(=O)OCC(=O)NNC(=O)c1ccccc1F | -14.8 | -0.3 | -2.4 | 0.6 | -0.3
C[C@H](CO)N1C[C@H](C)[C@H](CN(C)S(=O)(=O)c2cccs2)OCCCC[C@H](C)Oc2ccc(NS(=O)(=O)c3ccc(F)cc3)cc2C1=O | · | 0.3 | 6.8 | -5.4 | 30.9*
CC(C)c1cc(CNC(=O)CCc2nnc(CCCc3ccccc3)o2)on1 | -17.6 | 0.2 | 0.5 | 0.2 | 3.5
COCCNC(=O)C1(C)CCN(C(=O)Cc2ccc(OC)c(OC)c2)C1 (configuration not stated) | -5.0 | -1.2 | · | -2.7 | 22.0*
Cc1cc(C)n2nc(C(=O)Nc3ccc4c(c3)CCC4)nc2n1 | 2.0 | -3.1 | 15.0* | -2.8 | 2.3
O=C(C[C@H]1CC[C@@H](NC(=O)CC2CC2)[C@@H](CO)O1)NCC(F)(F)F | · | 2.8 | 5.4 | 3.6 | 1.5
O=S(=O)(c1ccccc1)N1CCCCN2[C@H](C1)[C@@H](c1ccc(C#CC3CCCC3)cc1)[C@@H]2CO | · | 1.6 | 15.3* | -4.1 | -1.1
CCCNC(=O)N[C@H]1C=C[C@H](CC(=O)N2CCN(C)CC2)O[C@@H]1CO | · | -1.2 | 1.4 | 7.3 | 24.5*
COC(=O)[C@@]12C[C@@H](CC(=O)NCCCN3CCCC3=O)C(=O)N(Cc3ccccc3)C1=CCC(C)(C)C2 | -7.5 | -5.0 | -1.4 | -0.5 | 8.1
COc1ccccc1N1CCN(/N=C\c2ccccc2)CC1 | -4.5 | 14.5 | 1.8 | -2.4 | 5.1
COc1ccc(C#Cc2ccc([C@H]3[C@H]4CN(S(=O)(=O)c5ccccc5)CCCCN4[C@H]3CO)cc2)cc1 | · | -2.9 | 6.5 | 123.2* | -8.3
CCN(C(=O)c1ccc2c(SCC(=O)O)c3c(nc2c1)CCC3)c1cc(Cl)ccc1OC | -6.9 | 3.5 | 4.9 | -5.8 | 50.3*
C#Cc1cccc(Nc2nc(NCc3ccccc3)nc3ccsc23)c1 | -5.1 | 2.4 | -1.8 | -1.5 | 1.6
CCC(=O)N1[C@@H]2c3ccc(-c4ccccc4)c(=O)n3C[C@H]1[C@H](CO)[C@H]2C(=O)N(C)C | · | 0.4 | -28.5 | 4.9 | 17.1
SMILES | CaV13 FRET inh | MLL AF4-AF9 inh | SIRT5 block | S100A4 inh HTS | DENV2 CPE rescue
CO[C@@H]1CN(C)C(=O)c2ccc(NC(C)=O)cc2OC[C@H](C)N(C(=O)CC2CC2)C[C@@H]1C | · | -3.3 | -10.1 | -46.3 | ·
COc1ccccc1-c1cn(CC[C@@H]2CC[C@H](NC(=O)Cc3ccccn3)[C@H](CO)O2)nn1 | · | -1.0 | -2.1 | -10.6 | 40.2*
COc1cccc2c1C(=O)c1c(O)c3c(c(O)c1C2=O)C[C@@](O)(C(C)=O)C[C@@H]3O[C@H]1C[C@H](N)[C@H](O)[C@H](C)O1 | -5.8 | 30.7* | 0.3 | + | 1.0
Cc1cccc(NC(=S)N/N=C/c2cccc(O)c2)c1C | -17.0 | 0.6 | 0.0 | 3.4 | 1.3
Cc1cccnc1NC(=O)c1cccc(S(=O)(=O)N2CCCC2)c1 | -1.6 | -0.8 | -0.2 | -0.8 | 31.2*
CCNC(=O)C[C@H]1CC[C@H]2[C@@H](COC[C@@H](O)CN2C(=O)c2cc(Cl)cc(Cl)c2)O1 | · | -6.1 | 2.1 | 10.4 | 19.9
CCN(CC)c1ccc(/C=N/N2C(=O)c3ccccc3C2=O)c(O)c1 | -6.6 | -2.7 | 3.1 | 3.1 | 42.4*
Cc1noc(C)c1S(=O)(=O)Nc1cccc2c1O[C@@H](CN(C)C(=O)Nc1ccc3c(c1)OCO3)[C@@H](C)CN([C@H](C)CO)C2=O | · | -0.1 | -1.7 | -42.2 | 18.4
Cn1c(=S)[nH]c2sc3c(c2c1=O)CCC(C(C)(C)C)C3 (configuration not stated) | -6.2 | 1.4 | 35.3* | -1.1 | -3.5
COc1ccc(S(=O)(=O)N2C[C@H](O)COC[C@@H]3O[C@H](CC(=O)N[C@H]4CCN(Cc5ccccc5)C4)CC[C@H]32)cc1 | · | · | · | · | 4.7
C[C@@H]1CN([C@H](C)CO)C(=O)Cc2cc(NC(=O)Nc3ccc(F)cc3)ccc2O[C@@H]1CN(C)C(=O)NC1CCCCC1 | · | -0.2 | 2.6 | -2.1 | 2.8
COc1cc(OC)c2c(-c3ccccc3)cc(=O)oc2c1C(CCN1CCCC(C)C1)c1ccc2c(c1)OCO2 (configuration not stated) | -5.1 | 31.9* | · | -2.9 | -8.5
